{
  "source": "ChEMBL document CHEMBL3853270",
  "about": "“Influence of Birch Bark Triterpenes on Keratinocytes and Fibroblasts from Diabetic and Nondiabetic Donors” (2016)",
  "type_in_all_cases": "functional",
  "key": {"[1]": {"system": "Keratinocyte", "experiment": "Effect on antioxidant related gene expression in diabetic adult human primary keratinocytes assessed as SOD2 mRNA levels at 1.96 uM after 6 hrs by qPCR analysis"}, "[2]": {"system": "Keratinocyte", "experiment": "Effect on pro-inflammatory related gene expression in non-diabetic adult human primary keratinocytes assessed as TNF mRNA levels at 9.81 uM after 6 hrs by qPCR analysis"}, "[3]": {"system": "Keratinocyte", "experiment": "Effect on antiinflammatory related gene expression in non-diabetic adult human primary keratinocytes assessed as NFKBIA mRNA levels at 9.81 uM after 6 hrs by qPCR analysis", "method_in_brief": "(§1)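 Primary keratinocytes from nondiabetic young and adult and diabetic adult donors; 400 000 cells per sample, 6 h exposure at 1.96 or 9.81 μM. RNA extracted and read on a high-throughput qPCR chip. Results are fold change versus 0.1% DMSO solvent control from 5−7 independent experiments over two donors per group, SD, one-way ANOVA with Bonferroni post-test.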"}, "[4]": {"system": "Keratinocyte", "experiment": "Effect on AQP3 mRNA expression levels in non-diabetic adult human primary keratinocytes at 9.81 uM after 6 hrs by qPCR analysis", "method_in_brief": "as §1"}, "[5]": {"system": "Keratinocyte", "experiment": "Effect on antioxidant related gene expression in diabetic adult human primary keratinocytes assessed as SOD2 mRNA levels at 9.81 uM after 6 hrs by qPCR analysis"}, "[6]": {"system": "Fibroblast", "experiment": "Effect on pro-inflammatory related gene expression in non-diabetic adult human primary fibroblasts assessed as IL6 mRNA levels at 1.96 uM after 6 hrs by qPCR analysis"}, "[7]": {"system": "Fibroblast", "experiment": "Effect on growth factor related gene expression in diabetic adult human primary fibroblasts assessed as VEGFA mRNA levels at 1.96 uM after 6 hrs by qPCR analysis", "method_in_brief": "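Primary human dermal fibroblasts (young or adult nondiabetic, adult diabetic donor) were treated for 6 h against a 0.1% DMSO solvent control. RNA from 320 000 cells per sample was measured by Fluidigm Biomark high-throughput qPCR. Values are fold change relative to solvent control, from four independent experiments, with SD. One-way ANOVA with Bonferroni post-test was applied.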"}, "[8]": {"system": "Fibroblast", "experiment": "Effect on antioxidant related gene expression in diabetic adult human primary fibroblasts assessed as SOD2 mRNA levels at 9.81 uM after 6 hrs by qPCR analysis"}, "[9]": {"experiment": "Upregulation of wound healing activity related GM-CSF protein levels in non-diabetic adult human primary keratinocytes at 1.96 uM after 24 hrs by bead-based suspension array analysis", "settings": "Keratinocyte"}},
  "note": "The source made the active and inactive calls. The calls are words filed in the database; no cut-off is given here.",
  "data": [
    {"smiles": "C=C(C)[C@@H]1CC[C@]2(CO)CC[C@]3(C)[C@H](CC[C@@H]4[C@@]5(C)CC[C@H](O)C(C)(C)[C@@H]5CC[C@]43C)[C@@H]12", "note": "[BETULIN]", "values": [
      {"measurement": "fold change (FC)", "setting": "[1]", "value": 1.1},
      {"measurement": "fold change (FC)", "setting": "[2]", "value": 6.1},
      {"measurement": "fold change (FC)", "setting": "[3]", "value": 1.9},
      {"measurement": "fold change (FC)", "setting": "[4]", "value": 0.8},
      {"measurement": "fold change (FC)", "setting": "[5]", "value": 1.6},
      {"measurement": "fold change (FC)", "setting": "[6]", "value": 278},
      {"measurement": "fold change (FC)", "setting": "[7]", "value": 2.4},
      {"measurement": "fold change (FC)", "setting": "[8]", "value": 1.1},
      {"measurement": "Activity", "setting": "[9]", "value": "Active"}
    ]}
  ]
}
